NR2E3 ag-1 – NR2E3 (human) agonism | Q9Y5X4 | GST-NR2E3/biotin-RetCOR TR-FRET, 1536-well | inhibition of corepressor binding, % at 4.78 µM | 0.12% of 320,000 active | AID 2300;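 active means percent inhibition above the cutoff of mean plus 3 SD of all tested compounds, set per screening campaign, cut at about 20% in these data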;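 further: 0% = DMSO wells and 100% = biotin wells as full block of FRET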
Target sequence (Q9Y5X4 whole entry, looked up): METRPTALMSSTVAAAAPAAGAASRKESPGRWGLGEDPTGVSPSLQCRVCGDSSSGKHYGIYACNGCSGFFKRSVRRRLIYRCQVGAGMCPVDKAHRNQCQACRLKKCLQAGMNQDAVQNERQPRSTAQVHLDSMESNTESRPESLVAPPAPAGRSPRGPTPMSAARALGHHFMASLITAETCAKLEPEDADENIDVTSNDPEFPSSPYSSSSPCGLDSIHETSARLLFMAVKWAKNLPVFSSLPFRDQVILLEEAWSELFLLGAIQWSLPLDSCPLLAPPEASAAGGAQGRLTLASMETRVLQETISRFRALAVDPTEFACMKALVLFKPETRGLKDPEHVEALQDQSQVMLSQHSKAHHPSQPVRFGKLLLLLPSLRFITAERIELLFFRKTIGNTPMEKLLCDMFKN
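Material: NR2E3–RetCOR corepressor complex / Amount: 1.35 nM GST-NR2E3 / Medium: Tris pH 7.5 / Compound: single nominal compound dose of 4.8 µM / Incubation: 5 h at 4 °C / Technique: TR-FRET, Eu(K)-anti-GST donor, streptavidin-D2 acceptor, ex 340, em 617/671 nm / Read-out basis: percent loss of FRET ratio relative to control wells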
NR2E3 ag-2 – human photoreceptor-specific nuclear receptor agonism; Q9Y5X4; inhibition of corepressor binding, % at 3.98 µM; 0.35% of 360,000 active; CHO-S Gal4-NCOR/VP16-NR2E3 two-hybrid, luciferase;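 active means inhibition above the mean of all tested compounds plus 3 SD, cut at about 70% in these data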;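 further: 0% = DMSO with NR2E3 transfected cells and 100% = cells lacking NR2E3 construct; higher means lower luciferase signal from less NR2E3 corepressor binding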
Env fusion inh – inhibitors of HIV Env-mediated cell fusion; inhibition, % at 12.3 µM; HeLa-JRFL Env/CEM21 cell fusion, luciferase; AID 651610; 1.1% of 360,000 active;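 active means mean replicate inhibition score of at least 50 and every replicate individually at or above 50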;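 further: 0% = plate neutral controls and 100% = maraviroc near 300 nM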
V-ATPase pH – alters yeast V-ATPase proton transport. S. cerevisiae, pHLuorin cytosolic pH fluorescence. response, % at 10 µM. 0.37% of 350,000 active. AID 504577; in the data active means response mostly above about 7.3%, no sharp cut-off; inactive means mostly below about 5.4%; further: actives read high
GalR3 antag – antagonists of human GalR3; 0.44% of 360,000 active; inhibition, % at 3 µM; HEK293 GalR3-CNG cAMP membrane potential fluorescence; galR3 body fused to GalR1 C-terminus;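 active means inhibition above the screen-wide average plus 3 SD, cut at about 13% in these data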;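 further: forskolin and galanin both at EC90 stimulate the cells; cAMP rise reported by CNG channel membrane potential dye signal; 0% = forskolin plus galanin with DMSO and 100% = forskolin alone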
FXN GAA850 act – increases GAA850 frataxin promoter reporter activity. HEK293 lucGAA850 FXN promoter luciferase reporter, 24 h; percent of 10 µM SAHA response. activation, % at 6 µM. 0.56% of 360,000 active;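 active means activation above the average of all compounds screened plus 3 SD, cutoff fixed separately per campaign, cut at about 7.5% in these data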;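 further: 0% = DMSO wells and 100% = 10 µM SAHA wells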
* marks the source's active call; other numbers are inactive results; [ ] = remark or other dose. This is a sample that favours compounds with a hit; in the whole collection about 2.2% have one here.

`CC[C@@]1(C(=O)OC)N[C@H](CN(C)S(=O)(=O)c2ccc(-c3ccccc3)cc2)[C@@H]2C(=O)N(Cc3ccccc3)C(=O)[C@@H]21` gave NR2E3 ag-2 4.2, Env fusion inh 138.5*, V-ATPase pH -1.0, GalR3 antag -5.2 and FXN GAA850 act 1.1.
Screening Cc1ccc(C(=O)CCS(=O)(=O)c2ccc(Br)cc2)cc1 returned NR2E3 ag-1 -2.4, NR2E3 ag-2 -8.4, Env fusion inh -7.4, V-ATPase pH -4.2, GalR3 antag -2.3 and FXN GAA850 act 0.7.
For C[C@@H]1CCCCO[C@H](CN(C)C(=O)CCC(F)(F)F)[C@H](C)CN([C@H](C)CO)C(=O)c2cc(NC(=O)CCC(F)(F)F)ccc2O1 the results were Env fusion inh 86.6*[16.7 µM].
O=C(Nc1ccccc1F)N[C@@H]1CC[C@H](CCNS(=O)(=O)c2ccc(Cl)cc2)O[C@H]1CO was read as Env fusion inh 0.1[16.7 µM].
For Cc1noc(C)c1S(=O)(=O)Nc1ccc2c(c1)CC(=O)N([C@H](C)CO)C[C@H](C)[C@@H](CN(C)C(=O)Nc1ccc3c(c1)OCO3)O2 the results were Env fusion inh -12.5[16.7 µM].
`O=C1c2cccnc2C(Nc2ccc(S(=O)(=O)N3CCCCC3)cc2)N1Cc1ccccc1` (stereo not drawn) gave NR2E3 ag-1 3.5, NR2E3 ag-2 -11.5, Env fusion inh 83.7*, V-ATPase pH -3.4, GalR3 antag -6.6 and FXN GAA850 act -0.5.
`COc1cccc(-c2noc(CCCC(=O)Nc3ccc(C(N)=O)cc3)n2)c1` gave NR2E3 ag-1 1.5, NR2E3 ag-2 -25.8, Env fusion inh -15.5, V-ATPase pH 17.3*, GalR3 antag -7.8 and FXN GAA850 act 0.0.
CO[C@H]1CN(C)C(=O)c2cc(NS(=O)(=O)c3cccc(F)c3)ccc2OC[C@H](C)N(C(=O)Cc2cccnc2)C[C@@H]1C was read as Env fusion inh 2.7[16.7 µM].
COCC(=O)Nc1ccc2c(c1)C(=O)N(C)[C@H]1CC[C@H](CC(=O)NC3CCCC3)O[C@H]1CO2 was read as Env fusion inh 56.8*[16.7 µM].
CCc1ccc2oc(C(=O)NCc3ccncc3)c(C)c2c1 was read as NR2E3 ag-1 -2.6, NR2E3 ag-2 47.0, Env fusion inh 62.0*, V-ATPase pH 7.6, GalR3 antag -7.5 and FXN GAA850 act -1.3.
C[C@@H]1CCCCO[C@@H](CN(C)Cc2ccc(C(F)(F)F)cc2)[C@H](C)CN([C@@H](C)CO)C(=O)c2cc(NS(=O)(=O)c3cccs3)ccc2O1 was read as Env fusion inh 9.0[16.7 µM].
Screening Cc1ccc2ncccc2c1 returned NR2E3 ag-1 -0.8, NR2E3 ag-2 -18.7, V-ATPase pH -4.5, GalR3 antag -1.4 and FXN GAA850 act 0.7.
`C[C@H]1CCCCO[C@@H](CN(C)S(=O)(=O)c2cccs2)[C@@H](C)CN([C@@H](C)CO)C(=O)c2cc(NC(=O)NC3CCCCC3)ccc2O1` gave Env fusion inh 40.3[16.7 µM].
CC(C)(NO)/C(=N\O)c1ccc(Cl)cc1 was read as NR2E3 ag-1 0.1, NR2E3 ag-2 2.8, V-ATPase pH -2.8, GalR3 antag 0.0 and FXN GAA850 act 0.9.
Screening C[C@H]1CN([C@@H](C)CO)S(=O)(=O)c2ccc(-c3ccc(F)cc3)cc2O[C@@H]1CN(C)S(C)(=O)=O returned Env fusion inh 16.0[16.7 µM].
For CCCCN1CC(=O)N2[C@H]3c4ccccc4OC[C@@H]3[C@H](c3ccccc3)[C@]2(C)C1=O the results were NR2E3 ag-1 1.0, NR2E3 ag-2 -24.4, Env fusion inh 82.9*, V-ATPase pH -2.1, GalR3 antag -7.5 and FXN GAA850 act 5.8.
COc1ccc(OCC(O)CN2CCN(Cc3ccc4c(c3)OCO4)CC2)cc1 (stereo not drawn) was read as NR2E3 ag-1 -1.3, NR2E3 ag-2 -16.0, Env fusion inh -8.5, V-ATPase pH -0.4, GalR3 antag -3.8 and FXN GAA850 act 2.0.
CCNc1ncnc2c1cnn2C1CCCO1 (stereo not drawn) was read as NR2E3 ag-2 -54.2, Env fusion inh 74.3*, V-ATPase pH 0.0, GalR3 antag -4.1 and FXN GAA850 act 0.7.
